Reference: publication PMC8146373 (Biochemical pharmacology, 2021)

Experiments:
SCTR K317A = SCTR K317A (Homo sapiens, UniProt P47872, K338A); assay: Mutational study, cAMP assay in HEK-293 cells transiently expressing SCTR K317A; assay type: cell-based; settings: 12.5–25 μM compound
GLP-1R [1] = molecular target: T1, GLP-1R (Homo sapiens, UniProt P43220); assay: GLP-1R agonist cAMP accumulation assay, GLP-1R-overexpressing HEK-293T cells; assay type: cell-based
INS-1 832/13 cells = assay: Glucose stimulated insulin secretion; assay type: cell-based, rat; settings: 20 μM compound, 15 mM glucose
GLP-1R [2] = molecular target: T2, GLP-1R (Rattus norvegicus, UniProt P32301); assay: cAMP assay; assay type: cell-based; settings: INS-1 cells, 12.5 μM compound
T2 sequence (P32301 22-463): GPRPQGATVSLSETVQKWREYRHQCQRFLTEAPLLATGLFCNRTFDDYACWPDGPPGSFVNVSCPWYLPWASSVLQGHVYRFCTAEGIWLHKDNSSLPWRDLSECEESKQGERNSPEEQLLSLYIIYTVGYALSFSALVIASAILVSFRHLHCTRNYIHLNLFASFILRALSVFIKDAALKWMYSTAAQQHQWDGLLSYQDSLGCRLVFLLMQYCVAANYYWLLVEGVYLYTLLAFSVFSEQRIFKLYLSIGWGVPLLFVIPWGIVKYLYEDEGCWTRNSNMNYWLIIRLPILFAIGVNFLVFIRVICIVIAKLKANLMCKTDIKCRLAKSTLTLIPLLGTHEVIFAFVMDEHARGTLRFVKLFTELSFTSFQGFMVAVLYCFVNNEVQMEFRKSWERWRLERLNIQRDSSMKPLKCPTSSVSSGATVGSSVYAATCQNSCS
In short: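 INS-1 832/13 cells (passage 18–29) were detached at 80–90% confluency, spun 300xg for 3 min and diluted in stimulation buffer. […] Cells were incubated 30 min at RT. LANCE Ultra detection (Eu-cAMP, ULight antibody) was read as TR-FRET after 60 min at RT.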

SCTR [3] = molecular target: T3, SCTR (Homo sapiens, UniProt P47872); assay: SCTR Sec-FL; assay type: cell-based
T3 sequence (P47872 23-440): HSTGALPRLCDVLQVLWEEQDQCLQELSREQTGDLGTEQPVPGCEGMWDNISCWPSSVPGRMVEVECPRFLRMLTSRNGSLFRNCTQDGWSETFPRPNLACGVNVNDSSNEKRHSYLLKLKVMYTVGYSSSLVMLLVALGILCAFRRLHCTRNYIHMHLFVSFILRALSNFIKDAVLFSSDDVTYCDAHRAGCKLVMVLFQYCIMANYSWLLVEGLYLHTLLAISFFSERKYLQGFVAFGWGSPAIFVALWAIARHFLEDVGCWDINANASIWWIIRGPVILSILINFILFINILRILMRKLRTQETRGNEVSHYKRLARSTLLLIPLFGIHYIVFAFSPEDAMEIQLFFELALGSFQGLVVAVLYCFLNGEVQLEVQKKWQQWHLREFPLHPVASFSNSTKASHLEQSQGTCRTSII

SNAP-SCTR = SNAP-SCTR (Homo sapiens, UniProt P47872); assay: TR-FRET SNAP-SCTR competition binding with Fluo-Sec, HEK-293 SNAP-SCTR membranes
SNAP-SCTR, sequence (P47872 23-440): as above

SCTR K317C = SCTR K317C (Homo sapiens, UniProt P47872, K338C); assay: Mutational study, cAMP assay in HEK-293 cells transiently expressing SCTR K317C; assay type: cell-based; settings: 12.5–25 μM compound
SCTR K317C, sequence (P47872 22-440 K338C limits assumed): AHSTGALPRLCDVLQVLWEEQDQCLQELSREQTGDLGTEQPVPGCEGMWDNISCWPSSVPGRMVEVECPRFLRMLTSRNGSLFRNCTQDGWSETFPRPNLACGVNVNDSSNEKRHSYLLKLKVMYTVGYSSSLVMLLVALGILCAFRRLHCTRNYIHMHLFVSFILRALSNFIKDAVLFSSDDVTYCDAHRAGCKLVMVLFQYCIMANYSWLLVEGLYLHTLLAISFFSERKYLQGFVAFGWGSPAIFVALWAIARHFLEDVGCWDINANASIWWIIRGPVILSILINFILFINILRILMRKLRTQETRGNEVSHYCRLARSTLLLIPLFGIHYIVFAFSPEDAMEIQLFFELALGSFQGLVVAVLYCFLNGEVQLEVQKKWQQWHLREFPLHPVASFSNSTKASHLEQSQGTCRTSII
SCTR K317C, sequence (P09683 28-54 partner limits assumed): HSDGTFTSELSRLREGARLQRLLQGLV

GLP-1R [4] = molecular target: T1, GLP-1R; assay: GLP-1R PAM; assay type: cell-based
GLP-1R [5] = molecular target: T1, GLP-1R; assay: cAMP wash-out experiment, GLP-1R-overexpressing HEK-293T cells; assay type: cell-based; settings: 25 μM compound, triple wash
GLP-1R [6] = molecular target: T1, GLP-1R; assay: Allosteric activity studies; assay type: cell-based
SCTR [7] = molecular target: T3, SCTR; assay: SCTR PAM; assay type: cell-based
GLP-1R C347A = GLP-1R C347A (Homo sapiens, UniProt P43220, C347A); assay type: cell-based; settings: 12.5–25 μM compound
GLP-1R C347A, sequence (P43220 24-463 C347A): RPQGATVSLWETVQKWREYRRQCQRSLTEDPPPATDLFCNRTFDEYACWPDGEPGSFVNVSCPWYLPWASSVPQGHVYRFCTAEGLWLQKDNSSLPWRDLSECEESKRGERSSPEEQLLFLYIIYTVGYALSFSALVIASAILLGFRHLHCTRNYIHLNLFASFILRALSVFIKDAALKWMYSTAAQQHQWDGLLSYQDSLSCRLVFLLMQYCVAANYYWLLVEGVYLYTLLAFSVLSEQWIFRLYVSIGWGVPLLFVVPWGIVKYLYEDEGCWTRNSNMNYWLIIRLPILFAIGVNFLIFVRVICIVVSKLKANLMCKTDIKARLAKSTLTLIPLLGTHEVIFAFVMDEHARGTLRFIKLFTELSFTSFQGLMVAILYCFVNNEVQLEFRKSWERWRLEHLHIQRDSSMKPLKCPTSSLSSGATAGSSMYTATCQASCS
In short: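 HEK-293 cells were transfected with 0.5 μg DNA/well of GLP-1R WT or C347A construct and harvested after 24 h into stimulation buffer. Cells were added to wells with DMSO or 12.5–25 μM compound. […] HTRF cAMP readout; four-parameter variable-slope fit; duplicates, ≥3 experiments.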

T1 sequence (P43220 24-463): as the sequence (P43220 24-463 C347A) above, with A324C counted along it
SCTR K317A, sequence (P47872 22-440 K338A limits assumed): as the sequence (P47872 22-440 K338C limits assumed) above, with C317A counted along it

## CC[S+]([O-])c1nc(-c2cccc(OCc3ccccc3)c2)cc(C(F)(F)F)n1 (stereo not shown) [BETP, 4-(3-(Benzyloxy)phenyl)-2-(ethylsulfinyl)-6-(trifluoromethyl)pyrimidine]
SCTR K317A
  potentiating effects at SCTR K317A compared to WT: neither mutating Lys-317 to alanine nor to cysteine had an impact
GLP-1R [1]
  EC50: 0.8 ± 0.6 µM
GLP-1R [1]; cAMP, no peptide ligand, mean ± SD, n.d. = not detected
  GLP-1R agonist Emax: 91 ± 16%
INS-1 832/13 cells; 1 μM GLP-1(9–36)
  insulin secretion with GLP-1(9–36) co-stimulation: elevated insulin secretion
INS-1 832/13 cells
  interaction between compound and GLP-1(9–36) treatment (two-way ANOVA): significant interactions
INS-1 832/13 cells; vs DMSO
  insulin secretion in the absence of GLP-1(9–36): significantly enhanced
GLP-1R [2]
  effect on GLP-1 treatment: did not show a significant positive effect
  increase of efficacy of GLP-1(9–36): 106%
  receptor activation by GLP-1(9–36) in presence of compound: around 50%
SCTR [3]
  EC50: 31 ± 19 µM
SCTR [3]; CHO-K1, read-out: SCTR Sec-FL (PAM) Emax
  Emax: 42 ± 2%
SNAP-SCTR
  EC50: 17 ± 14 µM
SNAP-SCTR; read-out: SNAP-SCTR Binding Emax
  Emax: 152 ± 11%
SCTR K317C
  potentiating effects at SCTR K317C compared to WT: neither mutating Lys-317 to alanine nor to cysteine had an impact
GLP-1R [4]
  EC50: 0.8 ± 0.2 µM
GLP-1R [4]; GLP-1R EC50 vs SCTR PAM EC50
  selectivity toward GLP-1Rs (over SCTR PAM potency): 30 fold
GLP-1R [4]; cAMP, EC20 of GLP-1, mean ± SD, n.d. = not detected
  GLP-1R PAM (GLP-1) Emax: 76 ± 22%
GLP-1R [5]
  intrinsic activity (elevation of basal response), added before or after the wash step: substantial intrinsic activity
GLP-1R [6]
  Kb: 3 µM
GLP-1R [6]; GLP-1R-overexpressing cells
  cooperativity factor α, GLP-1(9–36): 137
  cooperativity factor β, GLP-1(9–36): 5.5
SCTR [7]
  EC50: 24 ± 12 µM
SCTR [7]; CHO-K1, read-out: SCTR PAM (3-pep mix) Emax
  Emax: 51 ± 25%
GLP-1R C347A
  cooperative (PAM) effects on GLP-1(9–36) at GLP-1R C347A compared to WT: eradicated
  intrinsic agonist activity at GLP-1R C347A compared to WT: eradicated
